Measurements as given in ChEMBL document CHEMBL1828547, “Synthesis and antimalarial activity of 2-guanidino-4-oxoimidazoline derivatives” (J Med Chem, 2011).
Values after ≈ are worked out from the molar mass of the structure shown. Active and inactive are the calls of the source. The rule behind the calls is not given here.

Tests used:
[1] = tested on: Plasmodium falciparum; test: Antimalarial activity against blood stage Plasmodium falciparum D6 assessed as [3H]-hypoxanthine uptake after 24 hrs by scintillation counting; type: functional, organism-based
[2] = tested on: Plasmodium berghei; test: Antimalarial activity against Plasmodium berghei […] mouse model assessed as delay in patency time at 320 mg/kg, po administered one day before infection, on day of infection and one day post infection; type: functional
In short: (§1)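 Sporozoite-challenged exoerythrocytic mouse model using P. berghei. Compound ground and suspended in hydroxyethylcellulose with Tween 80 for oral dosing, given once daily for 3 consecutive days: day before, 4 h before, and day after sporozoite inoculation. Dose in (mg/kg)/day. Mice are scored for protection (causal prophylaxis) and for delay in patency.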

[3] = Metabolic stability in mouse assessed as half life at 320 mg/kg, po by LC-MS/MS analysis; type: ADME, organism-based; design: dose 320 mg/kg, route oral; conditions: in vivo
[4] = tested on: Plasmodium berghei; test: Antimalarial activity against Plasmodium berghei […] mouse model assessed as causal prophylactic activity at 160 mg/kg, po administered one day before infection, on day of infection and one day post infection; type: functional, organism-based; design: dose 160 mg/kg; in short: as §1
[5] = tested on: Plasmodium berghei; test: Antimalarial activity against Plasmodium berghei […] mouse model assessed as delay in patency time at 160 mg/kg, po administered one day before infection, on day of infection and one day post infection; type: functional; in short: as §1
[6] = Metabolic stability in human assessed as half life at 320 mg/kg, po by LC-MS/MS analysis; type: ADME, organism-based; design: dose 320 mg/kg, route oral
[7] = tested on: Plasmodium falciparum; test: Antimalarial activity against blood stage Plasmodium falciparum TM91C235 assessed as [3H]-hypoxanthine uptake after 24 hrs by scintillation counting; type: functional, organism-based
[8] = tested on: Plasmodium falciparum; test: Antimalarial activity against blood stage Plasmodium falciparum W2 assessed as [3H]-hypoxanthine uptake after 24 hrs by scintillation counting; type: functional, organism-based
[9] = Metabolic stability in mouse assessed as half life at 160 mg/kg, po by LC-MS/MS analysis; type: ADME, organism-based; design: dose 160 mg/kg, route oral
[10] = Metabolic stability in human assessed as half life at 160 mg/kg, po by LC-MS/MS analysis; type: ADME, organism-based; design: dose 160 mg/kg, route oral
[11] = tested on: Plasmodium berghei; test: Antimalarial activity against Plasmodium berghei […] mouse model assessed as delay in patency time at 40 mg/kg, po administered one day before infection, on day of infection and one day post infection; type: functional; in short: as §1
[12] = tested on: Plasmodium berghei; test: Antimalarial activity against Plasmodium berghei […] mouse model assessed as causal prophylactic activity at 320 mg/kg, po administered one day before infection, on day of infection and one day post infection; type: functional, organism-based; design: dose 320 mg/kg
In short: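 Sporozoite-inoculated P. berghei exoerythrocytic (EE) mouse model. Compound ground and suspended in hydroxyethylcellulose plus Tween 80 for oral dosing, given once daily for 3 consecutive days: day before, 4 h before, and day after sporozoite inoculation (days −1, 0, 1). Dose in (mg/kg)/day. Read-out is mice protected per group (causal prophylaxis) or delay in patency.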

[13] = tested on: Plasmodium cynomolgi; test: Antimalarial activity against Plasmodium cynomolgi infected in rhesus monkey assessed as delay in patency time at 50 mg/kg, po administered one day before infection, on day of infection followed by 1 day post infection; type: functional
In short: (§2)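 Rhesus monkeys challenged with P. cynomolgi sporozoites. Oral dosing on days −1, 0 and 1 in HECT or MC vehicle, with dose in (mg/kg)/day. Read-out is the first day of patency and the delay in patency relative to vehicle-treated controls.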

[14] = tested on: Plasmodium cynomolgi; test: Antimalarial activity against Plasmodium cynomolgi infected in rhesus monkey assessed as delay in patency time at 0.316 mg/kg, po administered one day before infection, on day of infection followed by 1 day post infection; type: functional; in short: as §2
[15] = tested on: Plasmodium cynomolgi; test: Antimalarial activity against Plasmodium cynomolgi infected in rhesus monkey assessed as delay in patency time at 1.78 mg/kg, po administered one day before infection, on day of infection followed by 1 day post infection; type: functional; in short: as §2

| SMILES | IC50 [1] | Time [2] | half-life [3] | Activity [4] | Time [5] | half-life [6] | IC50 [7] | IC50 [8] | half-life [9] | half-life [10] | Time [11] | Activity [12] | Time [13] | Time [14] | Time [15] |
| --- | --- | --- | --- | --- | --- | --- | --- | --- | --- | --- | --- | --- | --- | --- | --- |
| CCC(CC)C(=O)/N=C(\NC1=NC(=O)CN1C(C)C)Nc1ccc(Cl)c(Cl)c1 | 0.06 µg/mL (≈ 0.141 µM) | 3 days | 5 min | inactive | 2 days | 14 min | 0.16 µg/mL (≈ 0.375 µM) | 0.09 µg/mL (≈ 0.211 µM) | – | – | – | – | – | – | – |
| CC(C)n1cc(OC(=O)C(C)(C)C)nc1N/C(=N\C(=O)C(C)(C)C)Nc1ccc(Cl)c(Cl)c1 | > 12 µg/mL | – | – | inactive | – | – | > 12 µg/mL | > 12 µg/mL | > 60 min | > 60 min | – | – | – | – | – |
| CN1CC(=O)N=C1N/C(=N\C(=O)OC(C)(C)C)Nc1ccc(Cl)c(Cl)c1 | 1.26 µg/mL (≈ 3.15 µM) | – | – | – | 1 days | – | 2.54 µg/mL (≈ 6.35 µM) | 1.72 µg/mL (≈ 4.3 µM) | < 10 min | < 10 min | 2 days | – | – | – | – |
| CC/N=C(\NC1=NC(=O)CN1C(C)C)Nc1ccc(Cl)c(Cl)c1 | 3.38 µg/mL (≈ 9.49 µM) | – | – | – | – | – | 3.01 µg/mL (≈ 8.45 µM) | 2.27 µg/mL (≈ 6.37 µM) | – | – | – | – | – | – | – |
| CC(C)(C)N/C(=N/C1=NC(=O)CN1c1ccc(Cl)c(Cl)c1)Nc1ccc(Cl)c(Cl)c1 | 2.45 µg/mL (≈ 5.03 µM) | – | – | inactive | – | > 60 min | – | 2.58 µg/mL (≈ 5.3 µM) | > 60 min | – | – | – | – | – | – |
| CC/N=C(\NC1=NC(=O)CN1c1ccc(Cl)c(Cl)c1)Nc1ccc(Cl)c(Cl)c1 | 2.6 µg/mL (≈ 5.66 µM) | – | – | inactive | – | > 60 min | > 5 µg/mL | > 5 µg/mL | > 60 min | – | – | – | – | – | – |
| CC(C)N1CC(=O)N=C1N/C(=N\C12CC3CC(CC(C3)C1)C2)Nc1ccc(Cl)c(Cl)c1 | 1.55 µg/mL (≈ 3.35 µM) | – | – | inactive | – | – | 2.6 µg/mL (≈ 5.62 µM) | 2.51 µg/mL (≈ 5.43 µM) | 22.3 min | 20.9 min | – | – | – | – | – |
| CC(C)/N=C(\NC1=NC(=O)CN1c1ccc(Cl)c(Cl)c1)Nc1ccc(Cl)c(Cl)c1 | 1.66 µg/mL (≈ 3.51 µM) | 1 days | – | inactive | – | – | 2.83 µg/mL (≈ 5.98 µM) | 2.86 µg/mL (≈ 6.04 µM) | 27.2 min | 39.2 min | – | inactive | – | – | – |
| CC(C)N1CC(=O)N=C1N/C(=N\C(=O)OC(C)(C)C)Nc1ccc(Cl)c(Cl)c1 | 1.6 µg/mL (≈ 3.74 µM) | – | – | Active | – | – | > 5 µg/mL | 0.74 µg/mL (≈ 1.73 µM) | 15.8 min | 12.8 min | – | – | 2 days | – | – |
| COc1cc(C)c2c(Oc3cccc(C(F)(F)F)c3)c(OC)cc(NC(C)CCCN)c2n1 (centres undefined) [TAFENOQUINE] | – | – | – | – | – | – | – | – | – | – | – | – | – | 2 days | – |
| CC(C)(C)N1CC(=O)N=C1NC(=N)Nc1ccc(Cl)c(Cl)c1 | 2.75 µg/mL (≈ 8.04 µM) | – | – | – | 2 days | – | > 5 µg/mL | 1.01 µg/mL (≈ 2.95 µM) | > 60 min | > 60 min | – | Active | – | – | – |
| CC(C)(C)OC(=O)/N=C(\NC1=NC(=O)CN1C(C)(C)C)Nc1ccc(Cl)c(Cl)c1 | 2.9 µg/mL (≈ 6.56 µM) | – | – | Active | – | – | > 5 µg/mL | > 5 µg/mL | < 10 min | < 10 min | – | – | – | – | – |
| CC(C)N1CC(=O)N=C1N/C(=N\C(C)(C)C)Nc1ccc(Cl)c(Cl)c1 | 3 µg/mL (≈ 7.81 µM) | – | – | inactive | – | – | 5.2 µg/mL (≈ 13.5 µM) | 1.49 µg/mL (≈ 3.88 µM) | 1.72 min | 39.7 min | – | – | – | – | – |
| CC(C)N1CC(=O)N=C1NC(=N)Nc1ccc(Cl)c(Cl)c1 | 3.42 µg/mL (≈ 10.4 µM) | – | – | inactive | – | – | 3.31 µg/mL (≈ 10.1 µM) | 2.57 µg/mL (≈ 7.83 µM) | 40 min | > 60 min | 6 days | – | – | – | – |
| COc1cc(NC(C)CCCN)c2ncccc2c1 (centres undefined) [PRIMAQUINE] | – | – | – | – | – | – | – | – | – | – | – | – | – | – | 5 days |
